Among the data in ChEMBL document CHEMBL4732106, “Paracetamol analogues conjugated by FAAH induce TRPV1-mediated antinociception without causing acute liver toxicity” (Eur J Med Chem, 2021) are Activity values, retold here.

Series [1] in a line: Inhibition of prostanoid synthesis in FAAH-/- mouse assessed as PGF2alpha level in diencephalon at 150 mg/kg, ip measured after 40 mins by LC-MS/MS analysis relative to control. The arrangement: scale not given: the % may be the effect or the level left. The series is classed as functional. In short, it runs like this: (§1)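 In a separate set, FAAH+/+ (n = 10–11) and FAAH-/- (n = 5) mice received LPS 100 μg kg⁻¹ i.p., then paracetamol 150 mg kg⁻¹ i.p. 3 h later. Diencephalic PGE2, PGF2α, 6-keto-PGF1α and TXB2 were measured by negative-ion LC-MS/MS and expressed as % of febrile vehicle-treated animals. Values below the detection limit were set to 1/4 of that limit.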

Series [2] is described as follows: Inhibition of prostanoid synthesis in FAAH-/- mouse assessed as PGE2 level in diencephalon at 150 mg/kg, ip measured after 40 mins by LC-MS/MS analysis relative to control. The series is classed as functional. The arrangement: scale not given: the % may be the effect or the level left. The procedure, abridged: as §1
The nature of series [3]: Inhibition of prostanoid synthesis in FAAH-/- mouse assessed as 6-keto-PGF1alpha level in diencephalon at 150 mg/kg, ip measured after 40 mins by LC-MS/MS analysis relative to control. More on the design: scale not given: the % may be the effect or the level left. The series is classed as functional. In short, it runs like this:
as §1

The nature of series [4]: Hepatotoxicity in C57BL/6 mouse assessed as change in ALT level at 300 mg/kg, ip measured after 12 hrs. The series is classed as toxicity, organism-based. The following applies: in vivo. In short, it runs like this: (§2)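 Male C57BL/6 mice (8 weeks) were fasted 12–16 h, then given 300 mg kg⁻¹ i.p. in saline. At 12 h, blood was taken for serum ALT/AST (automated analyser). The left medial liver lobe was fixed in 4% formaldehyde, cryosectioned at 10 μm and stained with H&E. The ALT/AST ratio was tested against 1. Mean ± SEM, n = 6–7.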

For series [5], the system named is Mus musculus. Put plainly: Antipyretic activity against LPS-induced C57BL/6 mouse model of hyperthermia assessed as reduction in body temperature at 100 mg/kg, ip measured after 75 mins. The series is classed as functional, organism-based. In short, it runs like this:
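Male C57BL/6 mice carried telemetry and recovered ≥1 week before use, housed at 29 °C ambient (near-thermoneutral). LPS 100 μg kg⁻¹ i.p. or saline was given, then drug or Ringer's acetate vehicle i.p. 3 h later. Core temperature was recorded continuously and analysed at the nadir time point. n = 4–9 per group.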

Series [6] has as its system Mus musculus. Put plainly: Antipyretic activity against LPS-induced C57BL/6 mouse model of hyperthermia assessed as 6-keto-PGF1alpha level in diencephalon at 100 mg/kg, ip measured after 40 mins by LC-MS/MS analysis relative to control. The series is classed as functional. In short, it runs like this:
(§3)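 Male C57BL/6 mice got LPS (E. coli O111:B4, 100 μg kg⁻¹ i.p.) or saline, then 3 h later the drug i.p. in Ringer's acetate vehicle. Diencephalon was taken 40 min later and homogenized in Tris/EDTA/ascorbate with 10 μM MAFP and 100 μM ibuprofen. Prostanoids were quantified by negative-ion LC-MS/MS and expressed as % of LPS + vehicle. n = 6.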

A short description of series [7]: Inhibition of prostanoid synthesis in FAAH+/+ mouse assessed as TXB2 level in diencephalon at 150 mg/kg, ip measured after 40 mins by LC-MS/MS analysis relative to control. The series is classed as functional. The arrangement: scale not given: the % may be the effect or the level left. The procedure, abridged: as §1
Series [8] relates to Mus musculus. Kind of series: Antipyretic activity against LPS-induced C57BL/6 mouse model of hyperthermia assessed as PGF2alpha level in diencephalon at 100 mg/kg, ip measured after 40 mins by LC-MS/MS analysis relative to control. The series is classed as functional. The procedure, abridged:
as §3

Series [9] is described as follows: Inhibition of prostanoid synthesis in FAAH+/+ mouse assessed as PGF2alpha level in diencephalon at 150 mg/kg, ip measured after 40 mins by LC-MS/MS analysis relative to control. The series is classed as functional. More on the design: scale not given: the % may be the effect or the level left. The procedure, abridged:
as §1

Series [10] is described as follows: Hepatotoxicity in C57BL/6 mouse assessed as centrilobular necrosis at 300 mg/kg, ip measured after 12 hrs by H and E staining based microscopic analysis. The series is classed as toxicity, organism-based. The conditions noted are these: in vivo. The procedure, abridged: as §2
The nature of series [11]: Inhibition of prostanoid synthesis in FAAH+/+ mouse assessed as PGE2 level in diencephalon at 150 mg/kg, ip measured after 40 mins by LC-MS/MS analysis relative to control. The series is classed as functional. More on the design: scale not given: the % may be the effect or the level left. The procedure, abridged:
as §1

Series [12] is described as follows: Inhibition of prostanoid synthesis in FAAH-/- mouse assessed as TXB2 level in diencephalon at 150 mg/kg, ip measured after 40 mins by LC-MS/MS analysis relative to control. The series is classed as functional. More on the design: scale not given: the % may be the effect or the level left. In short, it runs like this:
as §1

The nature of series [13]: Inhibition of prostanoid synthesis in FAAH+/+ mouse assessed as 6-keto-PGF1alpha level in diencephalon at 150 mg/kg, ip measured after 40 mins by LC-MS/MS analysis relative to control. The series is classed as functional. The arrangement: scale not given: the % may be the effect or the level left. In short, it runs like this: as §1
Series [14] deals with Mus musculus. Kind of series: Antipyretic activity against LPS-induced C57BL/6 mouse model of hyperthermia assessed as PGE2 level in diencephalon at 100 mg/kg, ip measured after 40 mins by LC-MS/MS analysis relative to control. The series is classed as functional. In short, it runs like this:
as §3

Series [15] deals with Mus musculus. Put plainly: Antipyretic activity against LPS-induced C57BL/6 mouse model of hyperthermia assessed as TXB2 level in diencephalon at 100 mg/kg, ip measured after 40 mins by LC-MS/MS analysis relative to control. The series is classed as functional. In short, it runs like this:
as §3

Structures are written as SMILES. Calls of active or inactive are those of the source. No cut-off for these calls is given here.

For the compound `CC(=O)Nc1ccc(O)cc1` [ACETAMINOPHEN], the Activity in series [1] was 10%; in series [2], 9%; in series [3], 12%; in series [4] it was “Toxic”; in the series on Mus musculus [6], 17%; in series [7] it was 25%. Moreover, the Activity with Mus musculus [8] is 18%; in series [9] it was 19%; in series [10], “Toxic”; in series [11], 8%; in series [12] it was 18%; in series [13], 15%. Besides, the Activity is 13% in the series with Mus musculus [14] and 36% in the series with Mus musculus [15]. For the same compound, the outcome in the series with Mus musculus [5] was Active.
